Source: PubChem (Columbia University Molecular Screening Center)
This is one part of a sample in which hits are shown more often than they occur.
Insulin prom act – TRM-6 insulin promoter activation. TRM-6 cells (human fetal islet line), insulin promoter eGFP reporter, imaging; plate-scaled: unstimulated 0, stimulated control 100. activation, % at 2 µM. 130,000 compounds, 0.81% hits;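 active = activation at 2 µM above a set limit, confirmed on inspection of the cell images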;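 also: share of cells whose green reporter signal exceeds an intensity cutoff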
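Test system: TRM-6 insulin promoter–eGFP reporter cells / Quantity: 1,000 cells per well / Reagent: tamoxifen inducer, 0.75 µM, in seeding medium / Compound dosing: 2 µM final, single concentration / Schedule: overnight tamoxifen, then two-day compound incubation at 37 °C / Measured by: automated fluorescence imaging of paraformaldehyde-fixed, Hoechst-counterstained cells, green channel / Read-out: percent activation from GFP-positive cell fraction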
* hit, by the source's call.

SMILES | Insulin prom act
CCCNc1cc(C)c(C#N)c2nc3ccccc3n12 | 381
Cc1cc(NC(=O)c2ccc(S(=O)(=O)N(C)CC3CCCO3)cc2)no1 (stereo unspecified) | 414*
COc1cccc(S(=O)(=O)Nc2cccc(C(=O)N3CCOCC3)c2)c1 | 466*
O=C(NCCc1c[nH]c2ccccc12)C(=O)NCC(c1ccco1)N1CCN(c2ccccc2)CC1 (stereo unspecified) | 3
CC1CC(NS(=O)(=O)c2cccs2)CC(C)(C)C1 (stereo unspecified) | 121
COc1ccc(N2C(=O)CC(Sc3nc(C)c4c(n3)CCCC4)C2=O)cc1 (stereo unspecified) | -6
Cc1cc(C)c(NC(=S)N(CCCN2CCN(C)CC2)Cc2cccs2)c(C)c1 | -7
CC(CCc1ccccc1)NC(=O)COC(=O)c1cccc2ccccc12 (stereo unspecified) | 0
CC(C)(C)OC(=O)C(Cl)(C(=O)OC(C)(C)C)c1ccc2nnnn2n1 | -8
COc1ccc(NS(=O)(=O)c2cc(C(=O)N3CCN(C(C)=O)CC3)ccc2Cl)cc1 | 7
CC1=NN(c2ccccc2)C(=O)/C1=C\N1CC(C)OC(C)C1 (stereo unspecified) | -3
CC(C)CC(=O)NC(=S)Nc1ccc(S(=O)(=O)N2CCN(C)CC2)cc1 | 8
COc1ccc(S(=O)(=O)Nc2ccc(N(C)C(C)=O)cc2)cc1 | 103*
O=C(Nc1cccc([N+](=O)[O-])c1)c1ccc2c(c1)OCCO2 | -5
C=CCn1c(CCNC(=O)c2cccs2)nnc1SCC(=O)Nc1cccc(Cl)c1C | 4
CCC1=Nc2cc(C(=O)NCCCOC(C)C)ccc2Sc2ccccc21 | 110*
COc1cccc(C2c3[nH]c4ccccc4c3CCN2C(=O)Cn2cncn2)c1OC (stereo unspecified) | -2
O=C(CNc1cc(S(=O)(=O)N2CCOCC2)ccc1N1CCCC1)NCc1ccco1 | 7
N#Cc1nc(-c2ccco2)oc1NCCCn1ccnc1 | -7
Clc1ccc2oc(-c3ccccc3)cc(=NCCCN3CCOCC3)c2c1 | 321*
Cn1nc(C(=O)OCCN2C(=O)c3ccccc3C2=O)c2ccccc2c1=O | 3
O=C(Nc1ccccc1N1CCOCC1)c1cc(-c2ccncc2)nc2ccccc12 | 236*
O=c1c2ccccc2nnn1CSc1nc2ccccc2c(=O)n1CCCO | 9
FC(F)(F)c1cc(-c2cccs2)nc2nc(N3CCOCC3)sc12 | 8
CCCC(C(=O)NCc1ccco1)N(C(=O)CNS(=O)(=O)c1ccccc1)c1ccc(OC)cc1 (stereo unspecified) | 122
SMILES | Insulin prom act
COc1ccc(NC(=O)Cn2c(=O)n(CC(=O)NCc3ccco3)c(=O)c3ccccc32)cc1 | 7
Cn1ccnc1Sc1ccc(/C=N/NC(=O)c2ccccc2O)cc1[N+](=O)[O-] | 7
COC(=O)c1cc(C(=O)c2ccc(C(C)(C)C)cc2)c[nH]1 | 0
CCCCCCOC(=O)Nc1ccc(S(=O)(=O)Nc2cccc([N+](=O)[O-])c2)cc1 | 7
CC1OC(Oc2ccc3ccc(=O)oc3c2-c2c(O)ccc3cc(Oc4ccc5ccc(=O)oc5c4)c(=O)oc23)C(O)C(O)C1O (stereo unspecified) | 0
COc1ccc(CNC(=O)C(c2ccc(C)cc2)N(Cc2cccs2)C(=O)c2ccc3c(c2)OCCO3)cc1 (stereo unspecified) | 4
CCOC(=O)c1cc(C)n(Cc2ccc(OCC)c(OC)c2)c1C | 86*
COc1cc2ncnc(NCc3ccc(C)cc3)c2cc1OC | 230*
COC(=O)c1sc(NC(=O)C2CCCO2)c(C(=O)OC)c1C (stereo unspecified) | 428*
Cc1cc2cc(CNC(=O)Nc3ccccc3)ccc2[nH]1 | 0
N#C/C(=C\c1ccc(OC(=O)c2ccc(Br)s2)cc1)c1nc2ccccc2[nH]1 | 9
O=C(O)C1CCCN(C(=O)NCc2ccccc2)C1 (stereo unspecified) | 5
Cc1[nH]n(-c2ccccc2)c(=S)c1C=Nc1ccc([N+](=O)[O-])cc1 | 0
CN(C)S(=O)(=O)c1ccc(C(=O)NNC(=O)C2COc3ccccc3O2)cc1 (stereo unspecified) | 3
Cc1ccc(C(=O)O)cc1-c1ccc(C=C2C(=O)c3ccccc3C2=O)o1 | 0
CC(C)(C)OC(=O)N[C@@H](Cc1ccccc1)c1nnc(SCC(=O)c2ccc(Cl)cc2)o1 | 507*
Cc1ccccc1C(=O)OCCN1CCOCC1 | 8
O=C(CSc1ccccn1)NC1CCCC1 | 8
O=C(CCn1cnc2ccccc2c1=O)Nc1cccc(Cl)c1 | 9
CC1CC1C(=O)OCC(=O)NC(=O)NC12CC3CC(CC(C3)C1)C2 (stereo unspecified) | -100
c1ccc(-n2nnnc2OCCOc2nnnn2-c2ccccc2)cc1 | 154
CCOc1ccccc1NC(=O)COC(=O)CSc1ccc(Cl)cc1 | -8
COCCCNC(=S)N1CCC(NC(=O)c2ccco2)CC1 | -3
CCOc1ccc(-c2nc(-c3ccccc3C)no2)cc1 | 0
Cc1ccc(NC(=O)/C=C/c2ccc([N+](=O)[O-])s2)c(C)c1 | 179
SMILES | Insulin prom act
COc1ccc(C(=O)NCC(=O)OCC(=O)N2N=C(c3ccc(Cl)cc3)CC2c2ccco2)cc1OC (stereo unspecified) | 0
CCN1/C(=C/c2ccc3cc(C)cc(C)c3[n+]2CC)Sc2cc(C)ccc21 | 413*
CCCCNC(=O)NC1CCCC1 | 10
Cc1cccc(-n2c(CCc3ccccc3)nnc2SCC(=O)c2ccccc2)c1 | 213
O=S(=O)([O-])CCC[n+]1c(/C=C\Nc2ccccc2)oc2ccc(-c3ccccc3)cc21 | 376*
CCOC(=O)c1ccc(NC(=O)c2ccccc2C)cc1 | 8
CCOC(=O)Cc1ccc2sc(-c3ccccc3)nc2c1 | 9
CC(C)NS(=O)(=O)c1ccc(NC(=O)NC2CCCCC2)cc1 | -7
CC(C)NC(=O)Cn1c(SCC(=O)c2ccc(F)cc2)nc2ccccc21 | 224
CCn1ncc(Cl)c1C(=O)NC(=S)Nc1c(C)cc(C)cc1[N+](=O)[O-] | 293*
COc1ccc2[nH]c(C(O)(Cc3cccnc3)Cc3cccnc3)cc2c1 | -6
COc1cc2c(cc1OC)C(C(=O)Nc1cccc(C)n1)C(c1cccnc1)N(C)C2=O (stereo unspecified) | 0
COc1cccc(/C=C/C(=O)NCc2cn3cc(Cl)ccc3n2)c1OC | -8
O=C(CN1C(=O)NC2(CCCCC2)C1=O)Nc1ccccc1Cl | 0
CCOC(=O)C(C)Sc1nc2ccccc2c(=O)n1CC (stereo unspecified) | 426*
C#CC[N+]1(CC#Cc2ccc(C)cc2)CCCCC1 | -4
O=C(COc1ccc(Br)cc1)N/N=C1\SCC(=O)N1c1ccc(F)cc1 | -93
Cc1ccc(C2C3CSCC=C3C(C#N)=C(N)C2(C#N)C#N)cc1 (stereo unspecified) | -4
O=C(Nc1c(Cl)ccc2nsnc12)c1cccnc1 | -5
CCCOC(=O)c1c(NC(=O)C2CCCO2)sc(C(=O)OC)c1C (stereo unspecified) | 567*
CCc1ccc(N2CC(C(=O)OC)CC2=O)cc1 (stereo unspecified) | -68
O=C(NCCCn1ccnc1)C(=O)NCc1ccccc1 | -3
COc1ccc(CCc2nnc(CCC(=O)NCCc3ncccc3C)o2)cc1 | 4
CCP(=O)(c1ccccc1)C(C)(C)O (stereo unspecified) | 7
CCC/C(=N\NC(=O)c1cccc(C)c1)c1ccccc1 | 0
CC(C)CCN1CCNC(=O)C1CC(=O)Nc1ccc(F)cc1 (stereo unspecified) | 186*
COc1ccccc1N1CCN(c2nc3c(C)cccn3c(=O)c2C=O)CC1 | 2
COc1ccccc1N(CC(=O)NC(C)(C)C)S(=O)(=O)c1cccs1 | 10
COc1cc(/C=C2/C(=O)c3cccc([N+](=O)[O-])c3C2=O)c(Br)cc1O | 4
